Assay results gathered from unrelated publications.
Target: Serine/threonine-protein kinase MAK (MAK, Homo sapiens, UniProt P20794)
One construct used (P20794 1-623): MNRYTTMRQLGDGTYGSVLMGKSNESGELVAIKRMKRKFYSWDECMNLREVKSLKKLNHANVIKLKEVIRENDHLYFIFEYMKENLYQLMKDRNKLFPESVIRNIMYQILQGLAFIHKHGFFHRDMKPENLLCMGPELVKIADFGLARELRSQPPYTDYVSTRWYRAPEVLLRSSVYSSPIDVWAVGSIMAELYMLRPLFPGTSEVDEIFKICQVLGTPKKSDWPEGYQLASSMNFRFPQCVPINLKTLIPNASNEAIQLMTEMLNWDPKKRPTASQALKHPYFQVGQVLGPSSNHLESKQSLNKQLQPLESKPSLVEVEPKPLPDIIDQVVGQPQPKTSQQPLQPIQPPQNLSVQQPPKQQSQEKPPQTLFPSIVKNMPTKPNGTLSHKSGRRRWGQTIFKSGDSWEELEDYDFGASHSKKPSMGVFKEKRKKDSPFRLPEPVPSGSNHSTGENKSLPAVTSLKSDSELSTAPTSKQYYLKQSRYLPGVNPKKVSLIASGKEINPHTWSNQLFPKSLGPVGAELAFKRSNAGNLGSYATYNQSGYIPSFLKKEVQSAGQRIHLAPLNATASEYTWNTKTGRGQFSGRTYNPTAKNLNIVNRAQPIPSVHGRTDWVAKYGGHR

O=C(Nc1cnn(-c2csc(C(=O)NC3COC3)c2)c1)Nc1c(F)cccc1Cl  remaining activity (enzyme activity, inhibitor; 5 µM): 97.6%
Cc1ccc(C(=O)Nc2ccc(CN3CCN(C)CC3)c(C(F)(F)F)c2)cc1C#Cc1cnc2cccnn12  remaining activity (enzyme activity; 23.5 nM): 93%
Cc1sc(C(=O)NC2COC2)cc1-n1cc(NC(=O)Nc2c(F)cccc2Cl)cn1  remaining activity (enzyme activity, inhibitor; 10 µM): 120%
CC(C)CC(=O)N1CCc2nc(-c3ccc(Br)cc3)nc(N(C)Cc3ccccc3)c2C1  remaining binding (cell-free assay, competition with immobilised ligand; 0.1 µM): 99%
Cc1ccc(C(=O)NCc2ccsc2)cc1C#Cc1cn(C(C)C)c2ncnc(N)c12  activity vs control (enzyme activity, inhibitor; 1 µM): 120%
Nc1ncnc2occ(-c3ccc(NC(=O)Nc4cc(C(F)(F)F)ccc4F)cc3)c12  remaining signal (cell-free assay; 20 µM): 7.9%
NS(=O)(=O)c1cc(NC(=O)C2(c3ccccc3Cl)CC2)ccc1Oc1cccc(Cl)c1  remaining binding (binding, competition with immobilised ligand; 1 µM): 89%
CN1CC(Oc2cnc(C#N)cc2-c2ccn3nc(NC(=O)C4CC4)cc3c2)C1  inhibition (enzyme activity, inhibitor; 1 µM): 3%
